Sampled rows, rich in hits. Any-hit rate of the full collection: about 1.5%.
PKA-R1A activ: activators of PKA-R1A holoenzyme, primary screen, biochemical, fluorescence polarization, Cy5-IP20, bovine R1A, mouse PKAc; cAMP-dependent protein kinase type I-alpha regulatory subunit (Bos taurus) + …; PKA-R1A dissociation; scaled: DMSO 0%, 113 µM cGMP 100%; activation, % at 11.4 µM; actives 0.083% (n = 340,000); AID 504707, 2011;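 active = percent activation above the mean of all tested compounds plus 3 SD, cut at about 19% in these data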;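 note: higher means more PKAc released from R1A so a rise in polarization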
CRFR2-BP antag: antagonists of CRF-BP/CRF-R2 complex, primary screen, cell-based, HEK293, calcium dye fluorescence, uHTS; inhibition, % at 11.8 µM; actives 0.59% (n = 350,000); CRF-induced calcium fluorescence; AID 588475, 2011;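 active = inhibition of the ligand-induced calcium signal above about 50% at the single tested concentration, limit read from the data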
SIRT5 block: SIRT5 desuccinylase inhibitors, primary screen, biochemical, fluorescence imaging, single point, set 5. NAD-dependent protein deacylase sirtuin-5, mitochondrial (Homo sapiens), Q9NXA8. Purified SirT5, succinyl-peptide AMC, trypsin-coupled fluorescence. inhibition, % at 15 µM. actives 1.1% (n = 330,000). AID 652115, 2013; in the data active = inhibition above about 15%
S100A4 MyoIIA: inhibitors of S100A4-myosin IIA peptide binding, primary screen, biochemical, fluorescence polarization, TAMRA-MyoIIA peptide | inhibition, % at 10.7 µM | actives 0.14% (n = 360,000) | AID 652163, 2013 | Protein S100-A4 (Homo sapiens), P26447;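 active = mean inhibition of at least 70% across replicates, with every replicate also reaching that level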
Target sequence (P26447 whole entry, looked up): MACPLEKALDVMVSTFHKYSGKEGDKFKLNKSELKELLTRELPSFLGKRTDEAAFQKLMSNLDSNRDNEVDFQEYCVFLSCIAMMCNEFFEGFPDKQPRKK
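assay system = human S100A4 monomer with TAMRA-labelled myosin IIA peptide | also added = labelled myosin peptide probe, 5 nM | incubation = 5 min between mix addition and reading | control set = DMSO and TFP controls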
PKA-R2B act: activators of PKA-R2B holoenzyme, primary screen, biochemical, fluorescence polarization, Cy5-IP20, human; PKA-R2B holoenzyme dissociation; R2B truncated from residue 108, S112A mutant; 0% DMSO only, 100% 113 µM cGMP; cAMP-dependent protein kinase catalytic subunit beta (Homo sapiens) + cAMP-dependent …; activation, % at 11.4 µM; actives 0.079% (n = 340,000);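 active = activation above a cutoff set at the mean over all compounds plus 3 SD, cut at about 18% in these data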;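 note: higher means more holoenzyme dissociation and a rise in polarization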
Target sequence (P31323 whole entry, looked up, other chains not shown, the tested form may be a part): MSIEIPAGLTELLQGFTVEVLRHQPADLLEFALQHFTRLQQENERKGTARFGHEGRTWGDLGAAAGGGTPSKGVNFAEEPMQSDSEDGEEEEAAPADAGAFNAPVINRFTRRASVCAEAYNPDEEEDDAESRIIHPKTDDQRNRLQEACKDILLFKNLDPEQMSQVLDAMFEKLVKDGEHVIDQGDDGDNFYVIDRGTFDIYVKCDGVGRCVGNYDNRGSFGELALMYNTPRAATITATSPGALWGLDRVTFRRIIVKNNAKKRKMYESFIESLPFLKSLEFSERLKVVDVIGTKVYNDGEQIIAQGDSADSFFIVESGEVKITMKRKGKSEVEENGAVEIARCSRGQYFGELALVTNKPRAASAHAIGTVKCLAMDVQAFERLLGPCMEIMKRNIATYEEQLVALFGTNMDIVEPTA
R2B FP artifact: fluorescence polarization artefacts, biochemical, artefact control for PKA-R2B activator project | shares compounds with PKA-R2B act | FP artifact counterscreen | activation, % at 11.4 µM | actives 6% (n = 270) | AID 504796, 2011; in the data active = activation above about 20%;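 note: Cy5 labelled IP20 peptide probe with compound but no PKA protein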
PKA-R2B act conf: activators of PKA-R2B holoenzyme, confirmation, biochemical, fluorescence polarization, human; PKA-R2B complex, activation; activation, % at 11.4 µM; shares compounds with PKA-R2B act; actives 9% (n = 270); AID 504797, 2011; in the data active = activation above about 19%
Target sequence (P31323 whole entry, looked up): as the sequence (P31323 whole entry, looked up, other chains not shown, the tested form may be a part) above
A number is an active result; 0 = inactive; - = not tested or not shown; ! = not confirmed by another sample.

SMILES	PKA-R1A activ	CRFR2-BP antag	SIRT5 block	S100A4 MyoIIA	PKA-R2B act	R2B FP artifact	PKA-R2B act conf
C[C@H](NC(=O)[C@@H]1N[C@@H]2c3ccc(-c4ccc(C(=O)N(C)C)cc4)c(=O)n3C[C@@H]2[C@H]1CO)c1ccccc1	-	-	0	0	-	-	-
Cc1ccccc1NS(=O)(=O)c1cc(S(C)(=O)=O)ccc1C	0	0	0	0	19	0	0
Cc1ccc(C(=O)N(Cc2nc(-c3ccc(C)cc3)no2)C(C)C)cc1	0	0	17	0	0	-	-
CC(C)Cn1c(=O)c(C(=O)NCc2ccccn2)c(O)c2ccccc21	0	0	-	-	21	0	0
COc1ccc(NC(=O)Nc2ccc3c(c2)C(=O)N([C@H](C)CO)C[C@H](C)[C@@H](CN(C)C(=O)Nc2ccc(C(F)(F)F)cc2)O3)cc1	0	0	0	0	19	0	0
COCCC(=O)N1CCC(Oc2ccc(C(=O)N(C)C(C)c3ccon3)cc2)CC1 (stereo not drawn)	0	0	0	0	0	-	-
COc1ccc(/C=C/C(=O)OCCNC(=O)c2ccncc2)cc1OC	0	0	-	0	0	-	-
Cc1cc(C)c(NC(=O)c2ccc(CNS(=O)(=O)c3cc(C(F)(F)F)ccc3Cl)cc2)c(C)c1	0	59	0	0	0	-	-
C[C@@H]1CN([C@H](C)CO)S(=O)(=O)c2ccc(C3=CCCC3)cc2O[C@H]1CN(C)S(=O)(=O)c1ccc(F)cc1	-	-	0	0	-	-	-
CC(C)(C)C(=O)Nc1nc(C2CCCN2S(=O)(=O)c2ccc(Cl)cc2)cs1 (stereo not drawn)	0	0	-	-	19	0	0
CCCNC(=O)N(C)C[C@@H]1Oc2ncc(Br)cc2C(=O)N([C@H](C)CO)C[C@@H]1C	0	0	20!	0	0	-	-
CO[C@@H]1CN(C)C(=O)c2cc(NS(=O)(=O)c3ccc(F)cc3)ccc2OC[C@H](C)NC[C@H]1C	-	-	0	0	-	-	-
COc1ccc(OC)c(-c2nnc3n2N=C(c2ccc(OC)c(OC4CCOC4)c2)CS3)c1 (stereo not drawn)	0	0	0	0	19	0	0
Cc1cc(Cl)ccc1OCC(=O)NNC(=O)c1cccs1	0	0	0	0	0	-	-
CCOC(=O)C1=NNC(C(=O)c2ccccc2)C1c1ccc(C)cc1 (stereo not drawn)	0	0	0	0	0	-	-
CN(C)C(=O)C[C@H]1CC[C@@H]2[C@@H](COc3ccc(NC(=O)c4ccc(F)c(F)c4)cc3C(=O)N2C)O1	-	-	0	0	-	-	-
Cc1ccc(C(=O)N2CCN(c3ccc(C(F)(F)F)cn3)CC2)cc1	0	0	-	-	20	0	0
COc1cc(C(=O)NCCN2CCN(C(=O)c3cc(OC)c(OC)c(OC)c3)CC2)cc(OC)c1OC	0	0	29	0	0	-	-
Cc1ccc(S(=O)(=O)Nc2ccc3c(c2)C(=O)N([C@@H](C)CO)C[C@@H](C)[C@H](CN(C)S(=O)(=O)c2cccs2)OCCCC[C@H](C)O3)cc1	-	-	0	0	-	-	-
O=C(/C=C/c1ccco1)OCc1nnc(-c2ccc(Cl)cc2)o1	0	87	0	0	0	-	-
CO[C@@H]1CN(C)C(=O)c2ccc(NS(=O)(=O)c3cccc(F)c3)cc2OC[C@@H](C)NC[C@@H]1C	-	-	0	0	-	-	-
Cc1ccc(OCC(=O)NNC(=O)[C@@H]2CCCC[C@@H]2C(=O)O)c(Br)c1	0	0	0	0	0	-	-
O=C(Nc1ccccc1F)N1CCCCN2[C@@H](CO)[C@H](c3ccc(C#Cc4ccccc4)cc3)[C@@H]2C1	-	-	0	0	-	-	-
C[C@@H]1CN([C@H](C)CO)C(=O)Cc2cc(NS(=O)(=O)c3cn(C)cn3)ccc2O[C@@H]1CN(C)C(=O)Nc1ccc2c(c1)OCO2	-	-	0	0	-	-	-
C=CCN(CCNP(=O)(OCC)OCC)CP(=O)(OCC)OCC	0	0	-	-	20	0	0
SMILES	PKA-R1A activ	CRFR2-BP antag	SIRT5 block	S100A4 MyoIIA	PKA-R2B act	R2B FP artifact	PKA-R2B act conf
Cc1noc(C)c1NC(=O)Nc1ccc2c(c1)C(=O)N([C@@H](C)CO)C[C@H](C)[C@H](CN(C)S(=O)(=O)c1ccc(F)cc1)O2	-	-	0	0	-	-	-
CC1CN(Cc2nnc(-c3ccccc3)o2)CC(C)O1 (stereo not drawn)	0	0	0	0	22	0	0
Cc1onc(-c2ccccc2Cl)c1C(=O)NCc1cccnc1	0	0	-	-	20	0	0
COc1ccc(C#Cc2ccc3c(c2)O[C@@H](CN(C)S(=O)(=O)c2ccccc2F)[C@H](C)CN([C@@H](C)CO)S3(=O)=O)cc1	-	-	0	0	-	-	-
CCN1CCCC1CN(Cc1cc2cc(C)ccc2[nH]c1=O)C(=O)Nc1ccccc1OC (stereo not drawn)	0	0	-	-	19	0	0
CC1CCN(C(=O)CSc2nc3c(c(=O)n2C)SCC3)CC1	0	0	0	0	24	0	0
O=C(NCc1ccccc1)c1onc(CSc2ccc(Cl)cc2)c1C(=O)NCc1ccccc1	0	0	0	0	0	-	-
COc1cccc(CN2CC3(CN(C)C3)c3c([nH]c4cc(OC)ccc34)[C@@H]2CO)c1	-	-	0	116	-	-	-
CN(C)C(=O)[C@H]1[C@H](CO)[C@H]2Cn3c(cccc3=O)[C@@H]1N2C(=O)c1ccccc1	-	-	0	126	-	-	-
COc1ccc(/C=C2\SC(=O)N(CC(=O)NNC(=O)c3ccccc3O)C2=O)cc1	0	0	0	0	20	0	21
COCC#Cc1cnc2c(c1)C(=O)N([C@H](C)CO)C[C@H](C)[C@@H](CN(C)C(=O)CN1CCOCC1)O2	-	-	0	0	-	-	-
O=C(CCS(=O)(=O)c1ccc(F)cc1)Nc1nnc(-c2ccc(F)cc2)o1	0	0	0	0	19	0	0
CCCS(=O)(=O)N1CCC(C(=O)NCCCOC)CC1	0	0	-	-	0	-	-
CCCC#Cc1ccc2c(c1)O[C@H](CN(C)C(=O)Nc1ccc(OC)cc1)[C@H](C)CN([C@H](C)CO)S2(=O)=O	-	-	0	0	-	-	-

High-throughput results deposited in PubChem by several laboratories.
